The IC50 is the midpoint of a concentration-inhibition curve.

Series [1] relates to OVCAR8-RFP cells xenografted IP. Description: OVCAR8-RFP IP xenograft. Format: in vivo, mouse. The note with it: for tumor burden: compared to DMSO.
Series [2] deals with OVCAR3. The series can be described thus: Cell viability assay. The class given is cell-based, human. The note with it: OVCAR3, 72 h, average. An outline of the steps:
(§1)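 RPMI1640 (OVCAR3, OVCAR4, MDA-MB-435) or DMEM (OVCAR8, MDA-MB-231) was used, with 10% FBS and penicillin/streptomycin. Cells were STR-validated and kept below 20 passages. Cells were plated at 5000 per well overnight, then given test compound at final 0.95–250 nM (nine levels, 0.5% DMSO) for 72 h at 37 °C. Viability was read by CellTiter-Blue absorbance, and IC50 was taken relative to DMSO. Paclitaxel (0.39–100 nM) was the control, with three biological replicates.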

Series [3] has as its system MDA-MB-435. Description: Cell viability assay. The class given is cell-based, human. The note with it: MDA-MB-435, 72 h, average. The procedure, abridged: as §1
The subject of series [4] is MDA-MB-231. The series can be described thus: Cell viability assay. The class given is cell-based, human. The following applies: MDA-MB-231, 72 h, average. The procedure, abridged: as §1
Series [5] relates to OVCAR4. Description: Cell viability assay. Format: cell-based, human. An outline of the steps: as §1
Series [6] relates to OVCAR8. The series can be described thus: Cell viability assay. The class given is cell-based, human. The procedure, abridged:
as §1

Series [7] has as its system OVCAR8 spheroids. Description: Spheroid viability assay. The note with it: read-out: IC50, spheroid viability, 7 days. Format: cell-based, human. An outline of the steps:
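OVCAR8 cells (5000 in 80 μL medium per well) were formed into spheroids in ultra-low-attachment round-bottom wells. Spheroids were treated for 7 days with test compound, DMSO vehicle or paclitaxel control. Viability was measured with CellTiter-Glo after 30 min shaking for lysis, read as luminescence. Dose–response curves were normalized to vehicle to give IC50. Data are mean ± SEM from three biological replicates.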

The test system of series [8] is OVCAR4. Description: 2D foci assay. Format: cell-based, human. The following applies: OVCAR4, 50 nM for 8 h, two weeks colony formation, relative to vehicle. An outline of the steps: (§2)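 Cells were seeded at 200 per 60 mm dish and left to attach overnight. They were then exposed for 8 h to test compound (50 nM), DMSO vehicle or paclitaxel (10 nM). Medium was replaced and cells grew drug-free for about two weeks (15 days). Colonies were fixed in 4% paraformaldehyde, stained with 0.05% crystal violet, imaged and counted. There were three biological replicates, compared with vehicle by Dunnett's test.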

The test system of series [9] is OVCAR8. Description: 2D foci assay. The class given is cell-based, human. The following applies: OVCAR8, 50 nM for 8 h, two weeks colony formation, relative to vehicle. An outline of the steps: as §2
Series [10] relates to murine lymphoma L5178Y. The following applies: mouse lymphoma cells (L5178Y); cited from earlier work.
The test system of series [11] is A2780 human ovarian cancer cell lines. The following applies: cited from earlier work.

As for `CC(=O)O[C@H]1C(=O)[C@@]2(C)[C@H]([C@H](OC(=O)c3ccccc3)[C@]3(O)C[C@H](OC(=O)[C@H](O)[C@@H](NC(=O)c4ccccc4)c4ccccc4)C(C)=C1C3(C)C)[C@]1(OC(C)=O)CO[C@@H]1C[C@@H]2O` [taxol, paclitaxel, reference compound], the tumor burden result in series [1] (0.5 mg/kg twice weekly) is “reduced”.
On to `CC(O)[C@@]12SS[C@]3(C(=O)N1C)[C@@H](O)C1([C@@]45c6ccccc6N[C@@H]4N4C(=O)[C@]6(C(C)O)SS[C@]4(C(=O)N6C)[C@H]5O)c4ccccc4N[C@@H]1N3C2=O` (stereo partly shown) [verticillin D], for which the IC50 in series [2] was found to be 34.2 nM; in [3], 35.3 nM; in series [4], 12.2 nM; in [7], 1170 nM. The cytotoxic activity result in series [5] was “nanomolar cytotoxic activity”; in series [6], “nanomolar cytotoxic activity”; in [10], “moderate cytotoxic activity”. Also, the foci formation entry in series [8] and in series [9] was “completely abrogated foci formation” each time. Moreover, the “liver and organ gross morphology” value in series [1] (0.25 mg/kg in DMSO twice weekly for four weeks) is “gross morphological liver damage and fused organs”. In series [1] (0.25 mg/kg twice weekly for four weeks), the tumor burden entry was “reduced”. In addition, the growth of cells entry in series [11] was “inhibit the growth”.

The values above are taken from paper PMC10405366 (Molecular pharmaceutics, 2023).
